Data published in paper PMC9444296 (Investigative Radiology, 2022).
Entries after “also recorded” stand apart in the source; their conditions may differ.

Legend:
[1] = system: LNCaP human prostate tumors; test: Contrast-enhanced MRI of LNCaP prostate tumor xenografts in rats; type: in vivo, rat; details: 3 T, n = 3
Outline: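 Male rats carried subcutaneous flank xenografts of 4 × 10⁶ PC3 or 8 × 10⁶ LNCaP cells in Matrigel-PBS (1:1) and were imaged once tumours exceeded 100 mm³. Scans used 1 mm slices, 2 averages and a 128 × 128 matrix. The same tumour-bearing rats were reused across agents and doses, with a clinical Gd agent at 0.1 mmol Gd/kg as comparator.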

CYP1A2 [2] = system: CYP1A2
[3] = Plasma stability, dog plasma; type: in vitro ADME; details: 0.5 mM, 37°C, HPLC; for average remaining percentage of intact MT218: n = 2
Outline: (§1)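 Test compound at 0.5 mM was incubated in human, rat or dog plasma at 37°C for up to 48 h, with PBS as control. Samples were mixed with methanol, centrifuged, and the intact compound was quantified by analytical reversed-phase (C18) HPLC.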

[4] = Pharmacokinetics in beagle dogs; type: in vivo, dog; details: for AUC: AUC 0-6h; for AUC / AUCINF / C0 / Cl / MRT / T1/2 / Vz: Gd by ICP-MS, NCA, n = 3
HRH1 = HRH1 (Homo sapiens, UniProt P35367); test: SAFETYscan E/IC50 assay, HRH1; type: biochemical; details: concentration range 0.005 to 100 μM
Outline: (§2)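 Contract-laboratory in vitro panel of 78 targets, run in agonist and/or antagonist modes under provider SOPs over 0.005 to 100 μM. Panel formats included enzyme fragment complementation, FLIPR-based cellular assays, kinase binding and enzymatic assays.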

MAOA = MAOA (Homo sapiens, UniProt P21397); test: SAFETYscan E/IC50 assay, MAOA; type: biochemical; details: concentration range 0.005 to 100 μM
Outline: as §2

SD rats = test: Single and repeated dose toxicity and toxicokinetics in SD rats; type: in vivo, rat; details: for NOAEL: SD rats; for accumulation ratio AUC0–24h (D14)/AUC0–24h (D1) of Gd: 14 days
Outline: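 GLP study in SD rats aged 6–7 weeks (M 200–246 g, F 175–224 g). […] Clinical observation, organ weights and macro/microscopic histopathology were done. Plasma exposure (AUC0–24h, C0) was taken on D1 and D14, with accumulation ratio AUC0–24h(D14)/AUC0–24h(D1) of Gd.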

CYP3A4 = details: human primary hepatocytes, 1, 10, and 100 μM
CYP1A2 [5] = biological target: CYP1A2 (Homo sapiens, UniProt P05177); details: 0.01, 0.1, 1, 10, and 100 μM, pooled human liver microsomes 0.5 mg/mL
r1 and r2 relaxivity = type: physicochemical
Outline: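 For the 1.4 T conditions, test compound was prepared at 0.125, 0.25, 0.5, 1 and 2 mM in HSA (40 mg/mL), water or PBS. T1 and T2 were measured on a benchtop relaxometer at 37°C.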

CNR2 = CNR2 (Homo sapiens, UniProt P34972); test: SAFETYscan E/IC50 assay, CNR2; type: biochemical; details: concentration range 0.005 to 100 μM
Outline: as §2

[6] = system: cardiovascular and respiratory system functions; test: Cardiovascular and respiratory safety pharmacology in conscious beagle dogs; type: in vivo, dog; details: single IV 0.07, 0.21, or 0.70 mmol/kg
Outline: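 GLP study in 9 conscious beagle dogs (4 M, 5 F) given a single IV dose of saline or 0.07, 0.21 or 0.70 mmol/kg, at 3.5 mL/kg. Recorded within 1 h predose and at 0.5, 1, 2, 4 and 24 h: ECG (HR, PR, QRS, QT/QTcF, QRS voltage, STe, rhythm, waveform), systolic/diastolic/mean blood pressure, respiratory frequency and tidal volume.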

[7] = Plasma stability, human plasma; type: in vitro ADME; details: 0.5 mM, 37°C, HPLC; for average remaining percentage of intact MT218: n = 2
Outline: as §1

[8] = Metabolic stability in CD1 mouse hepatocytes; type: in vitro ADME; details: 2 hours of incubation, LC-MS/MS
[9] = beagle dog ♀, 0.04 mmol/kg single IV
[10] = beagle dog ♀, 0.1 mmol/kg single IV
[11] = beagle dog ♀, 0.2 mmol/kg single IV
[12] = beagle dog ♂, 0.04 mmol/kg single IV
[13] = beagle dog ♂, 0.1 mmol/kg single IV
[14] = beagle dog ♂, 0.2 mmol/kg single IV

Chain of CNR2 (P34972 whole entry): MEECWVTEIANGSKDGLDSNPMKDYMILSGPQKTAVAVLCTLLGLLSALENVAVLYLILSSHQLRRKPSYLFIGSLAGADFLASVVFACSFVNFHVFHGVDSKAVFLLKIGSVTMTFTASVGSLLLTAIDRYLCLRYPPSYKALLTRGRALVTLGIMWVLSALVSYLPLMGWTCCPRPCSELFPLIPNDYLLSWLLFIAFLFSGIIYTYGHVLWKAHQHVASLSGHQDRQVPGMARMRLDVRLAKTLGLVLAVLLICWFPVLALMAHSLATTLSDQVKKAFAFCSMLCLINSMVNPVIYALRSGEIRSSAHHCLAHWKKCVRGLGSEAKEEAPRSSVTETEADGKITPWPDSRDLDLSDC
Chain of CYP1A2 (Homo sapiens, UniProt P05177) (P05177 whole entry): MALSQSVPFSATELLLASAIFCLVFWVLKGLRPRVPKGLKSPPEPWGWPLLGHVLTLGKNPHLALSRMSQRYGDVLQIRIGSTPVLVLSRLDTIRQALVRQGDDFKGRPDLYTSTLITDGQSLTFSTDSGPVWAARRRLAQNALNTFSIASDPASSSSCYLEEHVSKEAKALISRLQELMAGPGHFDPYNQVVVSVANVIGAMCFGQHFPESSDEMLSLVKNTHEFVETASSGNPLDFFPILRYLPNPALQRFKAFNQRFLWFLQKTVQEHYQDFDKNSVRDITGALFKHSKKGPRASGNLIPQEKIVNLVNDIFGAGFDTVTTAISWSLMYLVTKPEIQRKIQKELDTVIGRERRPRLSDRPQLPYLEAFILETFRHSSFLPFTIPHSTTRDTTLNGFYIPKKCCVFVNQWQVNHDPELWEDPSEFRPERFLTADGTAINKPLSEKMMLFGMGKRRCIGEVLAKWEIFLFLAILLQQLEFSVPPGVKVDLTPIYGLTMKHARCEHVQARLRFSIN
Chain of HRH1 (P35367 whole entry, the tested form may be a part): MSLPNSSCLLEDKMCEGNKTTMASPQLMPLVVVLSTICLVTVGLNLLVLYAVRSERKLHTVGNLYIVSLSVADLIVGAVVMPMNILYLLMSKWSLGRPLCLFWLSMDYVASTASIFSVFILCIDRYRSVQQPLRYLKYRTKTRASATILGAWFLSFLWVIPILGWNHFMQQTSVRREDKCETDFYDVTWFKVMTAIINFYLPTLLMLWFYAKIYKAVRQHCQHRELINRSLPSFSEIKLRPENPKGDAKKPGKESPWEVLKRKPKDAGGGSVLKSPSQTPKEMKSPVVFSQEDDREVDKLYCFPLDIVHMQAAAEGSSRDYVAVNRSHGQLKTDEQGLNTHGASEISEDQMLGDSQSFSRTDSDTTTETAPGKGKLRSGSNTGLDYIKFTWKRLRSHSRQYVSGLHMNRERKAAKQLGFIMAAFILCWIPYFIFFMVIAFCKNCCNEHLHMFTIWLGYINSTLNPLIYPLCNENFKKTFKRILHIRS
Chain of MAOA (P21397 whole entry, species assumed): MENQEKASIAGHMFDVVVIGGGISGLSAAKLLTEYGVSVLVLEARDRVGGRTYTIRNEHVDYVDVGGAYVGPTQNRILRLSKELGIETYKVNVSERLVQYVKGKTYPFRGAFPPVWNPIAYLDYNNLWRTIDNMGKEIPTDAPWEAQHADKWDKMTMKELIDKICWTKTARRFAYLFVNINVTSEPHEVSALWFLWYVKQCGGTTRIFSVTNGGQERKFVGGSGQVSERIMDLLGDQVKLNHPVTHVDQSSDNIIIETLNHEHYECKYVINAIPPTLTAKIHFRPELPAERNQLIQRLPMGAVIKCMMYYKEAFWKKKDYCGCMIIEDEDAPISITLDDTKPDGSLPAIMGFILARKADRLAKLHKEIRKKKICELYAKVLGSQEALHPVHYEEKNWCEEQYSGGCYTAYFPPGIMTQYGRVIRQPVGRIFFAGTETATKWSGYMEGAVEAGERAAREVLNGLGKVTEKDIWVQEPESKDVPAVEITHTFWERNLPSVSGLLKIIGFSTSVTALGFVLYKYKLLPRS

ZD2-N3-Gd(HP-DO3A) [MT218]
CNR ([1]; 0.02 mmol/kg IV): 0.88 ± 0.06
CNR ([1]; 0.04 mmol/kg IV): 1.13 ± 0.38
mRNA expression level of CYP1A2 vs vehicle controls (CYP1A2 [2]; 100 μM, human hepatocytes, 1 of the 3 lots of cells): 2.10 fold
induction on enzyme activity of CYP1A2 (CYP1A2 [2]; human primary hepatocytes, 1, 10, and 100 μM): no induction
average remaining percentage of intact MT218 ([3]; 1 h): 89.19%
average remaining percentage of intact MT218 ([3]; 3 h): 71.45%
average remaining percentage of intact MT218 ([3]; 6 h): 47.81%
average remaining percentage of intact MT218 ([3]; 28 h): 11.23%
average remaining percentage of intact MT218 ([3]; 48 h): 5.38%
enzymatic degradation half-life (t1/2) [3]: 351 min
AUC [4, 9]: 38160 ng·h/mL
AUC [4, 10]: 93960 ng·h/mL
AUC [4, 11]: 138990 ng·h/mL
AUC [4, 12]: 34800 ng·h/mL
AUC [4, 13]: 89520 ng·h/mL
AUC [4, 14]: 156540 ng·h/mL
AUC Ratio ([4]; AUC(dose)/AUC(low dose), beagle dog ♀, 0.04 mmol/kg): 1
AUC Ratio ([4]; AUC(dose)/AUC(low dose), beagle dog ♂, 0.04 mmol/kg): 1
AUC Ratio ([4]; AUC(high dose)/AUC(low dose), beagle dog ♀, 0.2 mmol/kg): 3.64
AUC Ratio ([4]; AUC(high dose)/AUC(low dose), beagle dog ♂, 0.2 mmol/kg): 4.50
AUC Ratio ([4]; AUC(middle dose)/AUC(low dose), beagle dog ♀, 0.1 mmol/kg): 2.46
AUC Ratio ([4]; AUC(middle dose)/AUC(low dose), beagle dog ♂, 0.1 mmol/kg): 2.57
AUCINF [4, 9]: 38470 ng·h/mL
C0 [4, 9]: 59.33 µg/mL
Cl [4, 9]: 2.734 mL/min/kg
MRT [4, 9]: 58.2 min
T1/2 [4, 9]: 44.4 min
Vz [4, 9]: 0.17599 L/kg
AUCINF [4, 10]: 94170 ng·h/mL
C0 [4, 10]: 146.59 µg/mL
Cl [4, 10]: 2.794 mL/min/kg
MRT [4, 10]: 57.6 min
T1/2 [4, 10]: 40.2 min
Vz [4, 10]: 0.16108 L/kg
AUCINF [4, 11]: 139150 ng·h/mL
C0 [4, 11]: 268.10 µg/mL
Cl [4, 11]: 3.7757 mL/min/kg
MRT [4, 11]: 47.4 min
T1/2 [4, 11]: 37.8 min
Vz [4, 11]: 0.20593 L/kg
AUCINF [4, 12]: 34940 ng·h/mL
C0 [4, 12]: 50.97 µg/mL
Cl [4, 12]: 3.0033 mL/min/kg
MRT [4, 12]: 60.6 min
T1/2 [4, 12]: 45.6 min
Vz [4, 12]: 0.19708 L/kg
AUCINF [4, 13]: 89780 ng·h/mL
C0 [4, 13]: 149.33 µg/mL
Cl [4, 13]: 2.9287 mL/min/kg
MRT [4, 13]: 57 min
T1/2 [4, 13]: 42 min
Vz [4, 13]: 0.17773 L/kg
AUCINF [4, 14]: 156900 ng·h/mL
C0 [4, 14]: 286.90 µg/mL
Cl [4, 14]: 3.367 mL/min/kg
MRT [4, 14]: 52.8 min
T1/2 [4, 14]: 41.4 min
Vz [4, 14]: 0.20164 L/kg
mean plasma elimination half-life (t1/2) ([4]; dogs, 0.1 mmol/kg IV): 41.4 min
inhibition rate (HRH1): 17.77%
inhibition rate (MAOA): 10.21%
NOAEL (SD rats; repeated daily IV dose for 14 days): 0.46 mmol/kg/day
NOAEL (SD rats; single IV dose): 1.39 mmol/kg
accumulation ratio AUC0–24h (D14)/AUC0–24h (D1) of Gd (SD rats; female rats, high dose 1.39 mmol/kg/d IV): 1.22
accumulation ratio AUC0–24h (D14)/AUC0–24h (D1) of Gd (SD rats; female rats, low dose 0.15 mmol/kg/d IV): 1.41
accumulation ratio AUC0–24h (D14)/AUC0–24h (D1) of Gd (SD rats; female rats, medium dose 0.46 mmol/kg/d IV): 1.61
accumulation ratio AUC0–24h (D14)/AUC0–24h (D1) of Gd (SD rats; male rats, high dose 1.39 mmol/kg/d IV): 1.31
accumulation ratio AUC0–24h (D14)/AUC0–24h (D1) of Gd (SD rats; male rats, low dose 0.15 mmol/kg/d IV): 1.52
accumulation ratio AUC0–24h (D14)/AUC0–24h (D1) of Gd (SD rats; male rats, medium dose 0.46 mmol/kg/d IV): 1.49
mortality or moribundity (SD rats; rats, any dose group, up to 1.39 mmol/kg/d): no mortality or morbidity; also recorded: No mortality or moribundity
clinical observations (body weight, food consumption, temperature, ophthalmoscopy, hematology, coagulation, clinical chemistry, urinalysis) (SD rats; rats, any dose level): No MT218-related changes
pathological findings (SD rats; rats, low and medium repeated-dosing groups (0.15, 0.46 mmol/kg/d)): No such abnormality
pathological findings (SD rats; rats, single dose 1.39 mmol/kg): no MT218-related macroscopic and microscopic abnormality
induction of mRNA expression of CYP3A4 (CYP3A4): did not induce
induction on enzyme activity of CYP3A4 (CYP3A4): no induction
inhibition of CYP1A2 activity (CYP1A2 [5]): did not inhibit
r1 Relaxivity (r1 and r2 relaxivity; 1.4 T, HSA aqueous solution (40 mg/mL), 37°C): 6.54 mM⁻¹ s⁻¹
r1 Relaxivity (r1 and r2 relaxivity; 1.4 T, PBS, 37°C): 6.58 mM⁻¹ s⁻¹
r1 Relaxivity (r1 and r2 relaxivity; 3.0 T, H2O, MRS 3000 scanner): 6.25 (H2O) mM^−1 s^−1
r1 Relaxivity (r1 and r2 relaxivity; 3.0 T, PBS): 6.16 mM⁻¹ s⁻¹
inhibition rate (CNR2): 12.4%
effect on ECG, blood pressure and respiratory function parameters [6]: no MT218-related effect
average remaining percentage of intact MT218 ([7]; 1 h): 83.47%
average remaining percentage of intact MT218 ([7]; 3 h): 48.79%
average remaining percentage of intact MT218 ([7]; 6 h): 12.87%
average remaining percentage of intact MT218 ([7]; 28 h): 5.21%
average remaining percentage of intact MT218 ([7]; 48 h): 3.97%
enzymatic degradation half-life (t1/2) [7]: 158 min
remaining MT218 [8]: 50.6%
